# Bioassay records: PubChem, several laboratories
# Shown are actives, neighbours in structure and some others; about 0.99% of the full set was active somewhere.
# Insulin prom up – MIN6 insulin promoter up-regulation; z-score at 5 µM; AID 1625; actives 0.3% (n = 190,000); MIN6 insulin promoter-GFP reporter, high-content imaging; hits give high values;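 active = z-score above 3 at 5 µM with at least 500 cells counted in the well; inconclusive = wells under 500 cells, flagged as cytotoxic or low count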
# ABCG2 block – human ABCG2 inhibition, ABCB1 as counter-screen; IgMXP3 cells, JC-1 efflux, flow cytometry; inhibition, % at 6.6 µM; actives 0.1% (n = 190,000); AID 1325;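 active = inhibition above 80%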;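 note: 0% = DMSO and 100% = nicardipine control wells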
#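 Measure – % inhibition of efflux relative to nicardipine and DMSO · Test system – ABCG2 IgMXP3 and barcoded ABCB1 CCRF-Adr cell mix · Control set – nicardipine as high control, DMSO as low control · Compound – one concentration, 6.6 µM final · Signal – flow cytometry of retained JC-1 fluorescence · Timing – 10 min exposure at 25 °C with rotation, no wash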
# Tn6 DDE FP – inhibitors of Tn6 peptide binding to human fibrin DD(E); P02675; Fibrin DD(E) TRITC-Tn6 fluorescence polarization displacement; inhibition, % at 8.3 µM; actives 0.21% (n = 370,000);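 active = inhibition above a per-campaign cutoff: mean of compounds within control limits plus 3 SD, cut at about 15% in these data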;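 note: 0% = median of all compound wells on the plate and 100% = blocking peptide control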
# Target sequence (P02675 whole entry, looked up): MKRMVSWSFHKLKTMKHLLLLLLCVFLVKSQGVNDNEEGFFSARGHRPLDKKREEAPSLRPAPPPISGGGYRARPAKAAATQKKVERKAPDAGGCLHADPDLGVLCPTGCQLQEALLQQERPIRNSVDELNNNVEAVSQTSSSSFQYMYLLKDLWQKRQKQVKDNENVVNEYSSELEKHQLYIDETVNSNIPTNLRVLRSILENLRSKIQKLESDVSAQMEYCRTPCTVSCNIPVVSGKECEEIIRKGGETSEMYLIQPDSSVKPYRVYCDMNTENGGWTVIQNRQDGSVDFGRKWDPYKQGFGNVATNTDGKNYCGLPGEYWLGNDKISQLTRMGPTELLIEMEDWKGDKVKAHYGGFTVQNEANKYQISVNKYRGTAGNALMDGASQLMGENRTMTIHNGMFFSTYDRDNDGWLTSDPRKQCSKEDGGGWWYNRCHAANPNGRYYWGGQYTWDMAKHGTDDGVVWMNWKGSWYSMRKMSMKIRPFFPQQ
# GRK2 aptamer HTS – human GRK2 inhibition via aptamer displacement. bead flow cytometry, FAM-aptamer displacement from GRK2. inhibition of aptamer binding, % at 10 µM. actives 0.59% (n = 330,000);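 active = inhibition of aptamer binding above 40%, roughly 3 SD of noise, on plates passing a quality check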;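 note: median bead fluorescence of bound FAM aptamer so fluorescent compounds give negative values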
# DDE Tn7 FP inh – DD(E)-Tn7 binding inhibition, primary FP screen; P02675; FP displacement of FITC-Tn7 peptide from fibrin DD(E); 0% = median of compound wells per plate; inhibition, % at 8.3 µM; actives 0.13% (n = 370,000);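 active = inhibition above the mean of compounds falling within the control limits plus 3 SD of them, cut at about 14% in these data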;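 note: 0% = plate median of compound wells and 100% = 10 µM Aha-Tn7 peptide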
#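 system = human fibrin DD(E) protein | quantity = DD(E) 2 µM final | medium = Tris/NaCl/CaCl2 buffer, pH 7.8 | also added = labelled Tn7 tracer, 0.1 µM | compound dosing = single point at 8.3 µM | timing = compound with protein 10 min, then 3 h after probe, room temperature | signal = FP measurement | benchmarks = Aha-Tn7 high control | repeats = one replicate per compound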
# ABCB1 inh – human ABCB1 inhibition, ABCG2 as counter-screen. P08183. CCRF-Adr cells, JC-1 efflux, flow cytometry. inhibition, % at 6.6 µM. actives 0.067% (n = 190,000). AID 1326; in the data active = inhibition above about 40%;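 note: 0% = vehicle and 100% = reference inhibitor; higher value means more JC-1 retained so stronger ABCB1 efflux block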
# GRK2 CP1 – human GRK2 inhibition confirmation, cherry pick 1; shares compounds with GRK2 aptamer HTS; bead-bound GRK2, FAM-aptamer displacement, flow cytometry; aptamer displacement, % at 10 µM; actives 4% (n = 2,000); AID 504451;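 active = aptamer displacement above 40%, near three times the noise of non-fluorescent compounds, on plates passing quality checks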;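 note: negative values mostly reflect intrinsic compound fluorescence rather than true enhancement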
# Aptamer quench – counter-screen for GRK2 aptamer inhibitors: fluorescent aptamer quenchers; shares compounds with GRK2 aptamer HTS; Fluorescent RNA aptamer beads, quenching, flow cytometry; hits give high values; fluorescence change (kMESF span), kMESF (no concentration beside the values); 110 tested, under 10 active; AID 504521;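 active = compounds whose bead fluorescence drops by more than 37 kMESF across the dose range, marking them as dye quenchers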
# FAM quench CP1 – aptamer fluorescence quenching in GRK2 counter-screen; fluorescence response (% of DMSO), % at 10 µM; Carboxyfluorescein RNA aptamer on beads, flow cytometry quenching; hits give low values; AID 504580; 2,000 tested, under 10 active; shares compounds with GRK2 aptamer HTS;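 active = compounds that quench the bead-bound fluorescent RNA probe, cutting fluorescence to under half of the solvent control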;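 note: counterscreen run without GRK2 so only probe quenching by compound is measured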
# GRK2 CP2 – confirmation of human GRK2 inhibitors binding RNA aptamer site; AID 504782; 360 tested, under 10 active; bead-bound GRK2, FAM-aptamer displacement, flow cytometry; inhibition of aptamer binding, % at 10 µM; shares compounds with GRK2 aptamer HTS;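 active = inhibition of aptamer binding above 40%, about triple the noise seen with nonglowing compounds, on plates passing quality control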;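 note: negative values mostly come from compounds that fluoresce themselves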
# FAM quench CP2 – aptamer fluorescence quenching in GRK2 counter-screen | carboxyfluorescein RNA aptamer beads, flow cytometry quenching; hits give low values | fluorescence response vs DMSO, % at 10 µM | 360 tested, under 10 active | shares compounds with GRK2 aptamer HTS | AID 588494;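 active = response vs DMSO under 50%, meaning signal dropped by over half, treated as fluorescence quencher; inconclusive = no clear call, values can overlap the other calls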;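 note: labelled aptamer on streptavidin beads without GRK2 as a quench counter-screen; 100% = bead fluorescence of DMSO wells and lower means quenching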
# An asterisk follows results filed as active; ? = inconclusive; nt = not tested or not shown; + = active, no number.
SMILES,Insulin prom up,ABCG2 block,Tn6 DDE FP,GRK2 aptamer HTS,DDE Tn7 FP inh,ABCB1 inh,GRK2 CP1,FAM quench CP1,others
CN1CCc2c(sc(NC(=O)CS(=O)(=O)c3ccccc3)c2C(N)=O)C1,nt,nt,4.7,3.0,-4.0,nt,nt,nt,GRK2 CP2=-3.9;FAM quench CP2=100.0
O=C(NCCc1c[nH]c2ccccc12)c1ccc([N+](=O)[O-])cc1,nt,6.4,4.7,41.0*,-0.5,0.5,nt,nt,GRK2 CP2=19.1;FAM quench CP2=100.0
COc1ccc(Cl)cc1-c1nc(SCC(=O)NC(C)C)n[nH]1,0.01,4.6,-0.6,46.0*,-2.5,0.3,-0.6,98.0,
CCN1CCCC1Cn1cnc2c([nH]c3ccc(Cl)cc32)c1=O (centres undefined),0.26,3.7,-1.8,92.0*,3.2,0.4,-0.6,102.1,
CCOc1ccccc1NC(=O)CCS(=O)(=O)c1ccc(OC)cc1,0.11,10.9,2.1,0.0,1.1,0.0,nt,nt,GRK2 CP2=-32.9;FAM quench CP2=103.0
O=C1C=C(O)c2cccc3cccc1c23,nt,nt,-0.9,100.0*,-3.2,nt,1.9,98.2,
CC(C)(C)c1ccc(C(=O)NN2C(=O)CSC2=S)cc1,0.27,nt,9.6,55.0*,6.0,nt,-4.5,98.4,
CCCCCNC(=O)c1ccc2c(=O)n(CCCOCC)c(=S)[nH]c2c1,-0.05,-1.4,-0.6,0.0,-3.8,-2.2,nt,nt,
COc1ccc(/C=N/N2CCN(c3ccccc3OC)CC2)cc1OC,0.06,6.4,-4.0,0.0,-4.0,0.1,nt,nt,
CC1(C)NC(=O)N(CCCCOc2ccc(Cl)cc2)C1=O,nt,16.1,-0.3,70.0*,-4.2,0.5,-2.9,97.3,
COc1cccc(/C(O)=C2/C(=O)C(=O)N(c3cc(C)on3)C2c2cccs2)c1 (centres undefined),0.1,0.0,0.9,2.0,-1.4,-0.1,nt,nt,
Oc1ccc(C[C@H]2CNCCN2CCc2cc(C(F)(F)F)cc(C(F)(F)F)c2)cc1,nt,nt,0.1,44.0*,3.3,nt,nt,nt,GRK2 CP2=15.2;FAM quench CP2=101.0
O=[N+]([O-])c1ccccc1S(=O)(=O)N1CCC(c2cn3ccccc3n2)CC1,nt,nt,1.1,nt,-6.2,nt,nt,nt,
O=C(Nc1cccc(S(=O)(=O)NC2=NCCC2)c1)C1CC(=O)N(c2ccc3c(c2)OCCO3)C1 (centres undefined),-0.05,-0.7,-2.5,1.0,8.2,0.1,2.2,97.4,
CCN=C1S/C(=C\c2ccc(-c3cccc(C(=O)O)c3)o2)C(=O)N1CC,nt,-1.8,nt,34.0,nt,-0.7,5.2,82.8,
O=C(Nc1ccccc1)c1ccc(CN2CCc3ccccc3C2)cc1,nt,24.6,2.2,100.0*,3.5,1.3,nt,nt,GRK2 CP2=-14.0;FAM quench CP2=98.0
O=C(CCS(=O)(=O)c1ccccc1)Nc1ccccn1,nt,nt,-4.8,76.0*,-9.2,nt,2.2,100.7,
Cc1ccc2c(c1)Oc1ccc(NC(=O)CCl)cc1C(=O)N2,0.7,2.4,-0.7,41.0*,8.3,0.1,-7.8,116.3,
O=C(O)CC(CP(=O)(c1ccccc1)c1ccccc1)C(=O)O (centres undefined),0.49,-2.9,0.3,18.0,-5.8,-0.4,nt,nt,
O=C(NNC(=S)Nc1ccccc1C(F)(F)F)c1ccc(Br)o1,0.81,1.0,-3.0,42.0*,-0.7,0.7,1.9,101.1,
COc1ccc(-c2c(C#N)c(N)nc3sc(C(=O)c4ccccc4)c(N)c23)cc1,-0.47,-6.9,-2.1,6.0,-5.8,-1.0,nt,nt,
COC(=O)[C@]12C[C@H](CC(=O)N3CCN(C(=O)c4ccco4)CC3)C(=O)N(Cc3cccc4ccccc34)C1=C[C@H](COCc1ccccc1)O[C@@H]2C,nt,nt,-0.9,nt,6.2,nt,nt,nt,
CCCn1cnc2cc(NCc3ccc(Br)cc3)ccc21,nt,nt,7.3,0.0,-3.8,nt,-4.8,102.7,
COC(=O)c1cc(Br)c(=O)n(CCN(C(C)C)C(C)C)c1,-0.16,-0.5,1.0,95.0*,3.5,0.1,-2.7,98.5,
CN(C)c1ccc(N=Nc2ccc(C(=O)O)cc2)cc1,nt,nt,0.1,54.0*,3.0,nt,2.3,101.9,
SMILES,Insulin prom up,ABCG2 block,Tn6 DDE FP,GRK2 aptamer HTS,DDE Tn7 FP inh,ABCB1 inh,GRK2 CP1,FAM quench CP1,others
COc1ccc(Cl)cc1N(CC(=O)Nc1ccccc1C(=O)NCc1ccco1)S(C)(=O)=O,1.18,0.3,-4.4,20.0,3.8,0.3,-0.4,100.9,
CCOC(=O)[C@]12CCCC=C1N(CCCOC)C(=O)[C@@H]2CC(=O)NCCCCc1ccccc1,nt,nt,1.5,nt,2.8,nt,nt,nt,
Cc1ccc(S(=O)(=O)Cc2ccc(C(=O)O)o2)cc1,0.91,0.3,0.3,67.0*,3.9,0.0,64.2*,95.3,Aptamer quench=2.1
CC(=O)N1CCc2c(sc(NC(=O)CCS(=O)(=O)c3ccc(C)cc3)c2C#N)C1,nt,nt,-1.8,0.0,-2.0,nt,nt,nt,GRK2 CP2=23.7;FAM quench CP2=100.0
Cc1ccc(S(=O)(=O)/N=C(\c2ccccc2)N(C)S(=O)(=O)c2ccc(C)cc2)cc1,-0.65,6.6,-7.4,66.0*,-5.7,2.9,-3.4,96.3,
CNC(=O)c1c(NC(=O)CCS(=O)(=O)c2ccc(C)cc2)sc2c1CCN(C(=O)OC)C2,nt,nt,-1.1,0.0,-6.3,nt,nt,nt,GRK2 CP2=12.4;FAM quench CP2=98.0
COc1cc(OC)c(OC)cc1/C=N/NC(=O)CSc1ccccc1F,nt,nt,4.7,90.0*,-0.8,nt,3.8,94.6,
CC(=O)c1ccc(OCCCC(=O)Nc2cccc(S(=O)(=O)N3CCCCC3)c2)cc1,nt,nt,7.4,0.0,2.5,nt,-1.0,97.8,
